This note sets out measurements from ChEMBL document CHEMBL1134547 (J Med Chem, 2001).

Assay [1] can be described thus: Inhibition of dihydrofolate reductase DHFR in Pneumocystis carinii. A digest of the protocol: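 Spectrophotometric DHFR assay following enzymatic reduction of dihydrofolate to tetrahydrofolate with NADPH cofactor. 1 mL mixture in phosphate buffer (40.7 mM, pH 7.4) containing NADPH (0.117 mM), dihydrofolate (0.092 mM), 2-mercaptoethanol (8.9 mM) and 0.018 units DHFR. IC50 is the drug concentration that halves the reduction rate relative to control.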

The target in assay [2] is T1, Bifunctional dihydrofolate reductase-thymidylate synthase (Toxoplasma gondii, UniProt Q07422).
T1 sequence (Q07422 whole entry): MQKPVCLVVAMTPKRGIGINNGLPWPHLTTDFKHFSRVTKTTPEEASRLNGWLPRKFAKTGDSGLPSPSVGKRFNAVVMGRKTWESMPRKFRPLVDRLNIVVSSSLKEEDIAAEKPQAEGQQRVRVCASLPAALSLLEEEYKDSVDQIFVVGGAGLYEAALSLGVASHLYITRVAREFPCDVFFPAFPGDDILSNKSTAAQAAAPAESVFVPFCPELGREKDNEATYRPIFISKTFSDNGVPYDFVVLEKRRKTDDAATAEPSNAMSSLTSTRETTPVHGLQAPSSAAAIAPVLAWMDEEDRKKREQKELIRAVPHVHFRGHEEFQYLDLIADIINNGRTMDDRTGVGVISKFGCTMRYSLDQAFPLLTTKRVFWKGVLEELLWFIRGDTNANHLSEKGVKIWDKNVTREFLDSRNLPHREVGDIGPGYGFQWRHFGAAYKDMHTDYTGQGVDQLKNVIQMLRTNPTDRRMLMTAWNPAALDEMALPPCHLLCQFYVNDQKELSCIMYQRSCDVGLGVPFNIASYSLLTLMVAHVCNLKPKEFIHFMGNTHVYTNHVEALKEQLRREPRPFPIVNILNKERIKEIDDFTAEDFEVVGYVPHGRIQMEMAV
The assay is described as follows: Inhibitory activity against dihydrofolate reductase DHFR in Toxoplasma gondii.

Assay [3] deals with T2, Dihydrofolate reductase (Rattus norvegicus, UniProt Q920D2).
T2 sequence (Q920D2 whole entry): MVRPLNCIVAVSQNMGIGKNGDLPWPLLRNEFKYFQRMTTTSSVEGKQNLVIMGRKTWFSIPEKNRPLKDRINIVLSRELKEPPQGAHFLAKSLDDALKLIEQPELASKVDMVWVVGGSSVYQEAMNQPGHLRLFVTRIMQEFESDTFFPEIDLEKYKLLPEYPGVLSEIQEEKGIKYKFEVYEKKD
The assay is described as follows: Inhibitory activity against dihydrofolate reductase DHFR in rat liver.

Assay [4] has as its target T3, Dihydrofolate reductase (Mycobacterium avium, UniProt O30463).
T3 sequence (O30463 whole entry): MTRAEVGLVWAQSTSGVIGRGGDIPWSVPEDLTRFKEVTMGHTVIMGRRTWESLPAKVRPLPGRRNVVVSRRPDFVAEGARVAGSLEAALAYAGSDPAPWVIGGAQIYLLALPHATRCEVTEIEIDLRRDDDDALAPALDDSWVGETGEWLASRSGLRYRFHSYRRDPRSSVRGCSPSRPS
The assay is described as follows: Inhibitory activity against dihydrofolate reductase DHFR in Mycobacterium avium.

A short description of assay [5]: Selectivity ratio of IC50(rat liver)/IC50(Mycobacterium avium).

Broadly, the IC50 is the midpoint of a concentration-inhibition curve. A higher IC50 goes with weaker potency. Take `CCc1nc(N)nc(N)c1-c1ccc(Cl)c(/N=N/N(CCOC(C)=O)Cc2ccc3ccccc3c2)c1`: the IC50 in assay [1] amounted to 0.59 µM; in assay [2], 1.05 µM; in assay [3] it was 0.62 µM.

For the compound `CCc1nc(N)nc(N)c1-c1ccc(Cl)c(/N=N/N(CCO)CCc2ccccc2)c1`, the IC50 in assay [1] came to 0.48 µM; in assay [2] it was 1.79 µM; in assay [4], 5.42 µM; in assay [3] it was 4.67 µM. In addition, the Selectivity ratio in assay [5] came to 0.86.

In the case of `CCc1nc(N)nc(N)c1-c1ccc(Cl)c(/N=N/N(CCOC(C)=O)Cc2cc(OC)c(OC)c(OC)c2)c1`, the figures for the IC50 in assay [1], in assay [2] and in assay [3] were 1.5 µM, 0.07 µM and 0.45 µM, respectively.

`CCc1nc(N)nc(N)c1-c1ccc(Cl)c(/N=N/N(CCOC(C)=O)Cc2ccc(OC)c(OC)c2)c1`: the figures for the IC50 in assay [1], in assay [2] and in assay [3] were 1.4 µM, 0.08 µM and 0.39 µM, respectively.

Compound `CCc1nc(N)nc(N)c1-c1ccc(Cl)c(/N=N/N(CCO)Cc2ccccc2)c1` yielded an IC50 in assay [1] of 0.26 µM.

`CCC(=O)OCCN(Cc1ccccc1)/N=N/c1cc(-c2c(N)nc(N)nc2CC)ccc1Cl`: the results for the IC50 in assay [1], in assay [2] and in assay [3] were 1.3 µM, 0.7 µM and 3.3 µM, respectively.

For the compound `CCc1nc(N)nc(N)c1-c1ccc(Cl)c(/N=N/N(CCO)[C@H](C)c2ccccc2)c1`, the IC50 in assay [1] came to 1.09 µM; in assay [2] it was 1.47 µM; in assay [3], 6.44 µM.

In the case of `CCc1nc(N)nc(N)c1-c1ccc(Cl)c(/N=N/N(CCOC(C)=O)Cc2ccccc2C)c1`, the IC50 in assay [1] is 11.1 µM; in assay [2] it was 0.83 µM; in assay [4] it was 24.5 µM; in assay [3], 11.2 µM.

For `CCc1nc(N)nc(N)c1-c1ccc(Cl)c(/N=N/N(CCOC(C)=O)Cc2cccc(Cl)c2)c1`, the IC50 in assay [1] was determined as 0.58 µM; in assay [2], 1.16 µM; in assay [3], 1.29 µM.

For `CCc1nc(N)nc(N)c1-c1ccc(Cl)c(/N=N/N(CCOC(=O)c2ccccc2)Cc2ccccc2)c1`, the IC50 in assay [1] was 0.85 µM; in assay [2], 0.22 µM; in assay [3], 0.69 µM.

On to `CCc1nc(N)nc(N)c1-c1ccc(Cl)c(/N=N/N(CCOC(C)=O)Cc2ccc(OC)cc2)c1`, for which the results for the IC50 in assay [2] and in assay [3] were 0.44 µM and 2.1 µM, respectively.

With `CCc1nc(N)nc(N)c1-c1ccc(Cl)c(/N=N/N(CCOC(C)=O)Cc2cccc(F)c2)c1`, the IC50 in assay [1] was found to be 2.22 µM; in assay [2], 1.25 µM; in assay [4], 4.07 µM; in assay [3], 3.87 µM. In addition, in assay [5], the Selectivity ratio was found to be 0.95.

For the compound `CCc1nc(N)nc(N)c1-c1ccc(Cl)c(/N=N/N(CCOC(C)=O)Cc2cccc(C)c2)c1`, the IC50 in assay [1] stood at 5.29 µM; in assay [2], 5.39 µM; in assay [4], 25.2 µM; in assay [3], 5.8 µM. The Selectivity ratio in assay [5] came to 0.23.

On to `CCc1nc(N)nc(N)c1-c1ccc(Cl)c(/N=N/N(CCOC(C)=O)Cc2ccc(C)cc2)c1`, for which the IC50 in assay [1] is 1.7 µM; in assay [2], 0.63 µM; in assay [4] it was 4.43 µM; in assay [3], 3.85 µM. Besides, the Selectivity ratio in assay [5] is 0.87.

Take `CCc1nc(N)nc(N)c1-c1ccc(Cl)c(/N=N/N(CCOC(C)=O)Cc2cccc([N+](=O)[O-])c2)c1`: the IC50 in assay [1] came to 1.3 µM; in assay [2], 0.83 µM; in assay [4], 3.69 µM; in assay [3], 1.61 µM. Besides, the Selectivity ratio in assay [5] turned out to be 0.44.

`CCc1nc(N)nc(N)c1-c1ccc(Cl)c(/N=N/N(CCO)[C@@H](C)c2ccccc2)c1`: the IC50 in assay [1] was determined as 1.26 µM; in assay [2] it was 2.7 µM; in assay [3], 6.51 µM.

Take `CCc1nc(N)nc(N)c1-c1ccc(Cl)c(/N=N/N(CCOC(C)=O)Cc2ccccc2F)c1`: the results for the IC50 in assay [1], in assay [2] and in assay [3] were 92 µM, 7.8 µM and 14.9 µM, respectively.

`CCc1nc(N)nc(N)c1-c1ccc(Cl)c(/N=N/N(CCOC(C)=O)Cc2ccccc2Cl)c1`: the IC50 in assay [1] is 4.7 µM; in assay [2], 6.1 µM; in assay [3], 8.4 µM.

On to `CCc1nc(N)nc(N)c1-c1ccc(Cl)c(/N=N/N(CCOC(C)=O)Cc2cc(OC)cc(OC)c2)c1`, for which the IC50 in assay [1] was determined as 0.86 µM; in assay [2], 0.378 µM; in assay [4] it was 4.36 µM; in assay [3], 0.845 µM. Further, the Selectivity ratio in assay [5] was 0.19.

On to `CCc1nc(N)nc(N)c1-c1ccc(Cl)c(/N=N/N(CCOC(=O)C(C)C)Cc2ccccc2)c1`, for which the IC50 in assay [1] is 1.2 µM; in assay [2], 0.66 µM; in assay [3], 3.7 µM.

In the case of `CCc1nc(N)nc(N)c1-c1ccc(Cl)c(/N=N/N(C)C)c1`, it took 2.8 µM to reach half-maximal inhibition in assay [1] (IC50).

As to `CCc1nc(N)nc(N)c1-c1ccc(Cl)c(/N=N/N(CCOC(C)=O)Cc2ccc([N+](=O)[O-])cc2)c1`, the IC50 in assay [1] came to 1.21 µM; in assay [2], 0.85 µM; in assay [4], 5.34 µM; in assay [3], 3.33 µM. In assay [5], the Selectivity ratio came to 0.62.

On to `CCc1nc(N)nc(N)c1-c1ccc(Cl)c(/N=N/N(CCOC(C)=O)Cc2ccc(C(F)(F)F)cc2)c1`, for which the results for the IC50 in assay [1], in assay [2] and in assay [3] were 1.35 µM, 2.54 µM and 6.62 µM, respectively.

As to `CCc1nc(N)nc(N)c1-c1ccc(Cl)c(/N=N/N(CCOC(C)=O)Cc2ccc(F)cc2)c1`, the IC50 is 1.91 µM in assay [1], 4.4 µM in assay [2], 7.46 µM in assay [4] and 3.83 µM in assay [3]. Besides, the Selectivity ratio in assay [5] came out at 0.51.

As to `CCc1nc(N)nc(N)c1-c1ccc(Cl)cc1` [PYRIMETHAMINE], it took 3.65 µM to reach half-maximal inhibition in assay [1] (IC50).

On to `CCc1nc(N)nc(N)c1-c1ccc(Cl)c(/N=N/N(CCOC(C)=O)Cc2ccncc2)c1`, for which the IC50 in assay [1] came out at 3.46 µM; in assay [2], 0.64 µM; in assay [4] it was 2.03 µM; in assay [3], 6.19 µM. The Selectivity ratio in assay [5] stood at 3.05.

On to `CCc1nc(N)nc(N)c1-c1ccc(Cl)c(/N=N/N(CCOC(C)=O)Cc2cccc3ccccc23)c1`, for which the IC50 is 0.053 µM in assay [1], 0.2 µM in assay [2] and 0.28 µM in assay [3].

With `CCc1nc(N)nc(N)c1-c1ccc(Cl)c(/N=N/N(CCOC(C)=O)Cc2ccc(Cl)cc2)c1`, the IC50 was found to be 0.94 µM in assay [1], 0.8 µM in assay [2] and 1.8 µM in assay [3].

In the case of `CCc1nc(N)nc(N)c1-c1ccc(Cl)c(/N=N/N(CCCO)Cc2ccccc2)c1`, the IC50 was determined as 0.68 µM in assay [1], 2.01 µM in assay [2], 3.9 µM in assay [4] and 7.35 µM in assay [3]. Also, the Selectivity ratio in assay [5] stood at 1.88.
